Published values pooled from the literature.
Each line is one published result; the experiments were not run side by side.
Cell line: HL-60
Observed: cell growth or viability

Cn1c(-c2nnc(NC(=O)c3cc4c([nH]c5ccccc54)c(-c4ccc(F)cc4)n3)s2)cc2ccccc21
IC50 (MTT; 72 h): 37.2 µM

COc1ccc(C(=O)CC(=O)c2ccc(C(C)(C)C)cc2)cc1
IC50 (dark): ~30 µM

O=c1[nH]c(=S)n(Cc2ccc(Cl)cc2CNCC(F)(F)F)c2cc[nH]c12
IC50: 1.3 µM

CC[C@@H](C)[C@H](N)C(=O)N1Cc2ccccc2C1
IC50 (ATP luminescence; 48 h): 2.14 µM

COc1cc(/C=C/C(=O)CC(=O)/C=C/c2ccc(O)c(OC)c2)ccc1O
IC50 (resazurin; 72 h, dark): 4.1 µM

N[C@@H](CC(=O)N1CCN(C(c2ccc(F)cc2)c2ccc(F)cc2)CC1)C(=O)N1Cc2ccccc2C1
IC50 (ATP luminescence; 48 h): 2.71 µM

COc1cc(-c2nc(C(=O)Nc3nnc(-c4cc5ccccc5n4C)s3)cc3c2[nH]c2ccccc23)cc(OC)c1OC
IC50 (MTT; 72 h): 10 µM

CC(C)C[C@H](NC(=O)[C@H](Cc1ccccc1)NC(=O)c1cnccn1)B(O)O
IC50 (ATP luminescence): 0.0041 µM

COc1ccc(-c2nc(C(=O)Nc3nnc(-c4cc5ccccc5[nH]4)s3)cc3c2[nH]c2ccccc23)cc1
IC50 (MTT; 72 h): 3.83 µM

CCCON(Cc1ccc(C(=O)NO)cc1)C(=O)Nc1ccccc1
IC50 (ATP luminescence; 72 h): 1.69 µM

COc1cccc2c1C(=O)c1c(O)c3c(c(O)c1C2=O)C[C@@](O)(C(=O)CO)C[C@@H]3O[C@H]1C[C@H](N)[C@H](O)[C@H](C)O1
IC50 (MTT; 72 h): 1.08 µM

CN1c2ccccc2C(=O)N2[C@H](C(=O)Nc3ccc(C(=O)Nc4ccccc4N)cc3)Cc3c([nH]c4ccccc34)[C@@H]12
IC50: 0.56 µM
